Measurements pooled from the literature.
Compare with care: the assays were run in different laboratories.

`Cc1noc([C@H](Cc2c[nH]cn2)NC(=O)CN(CCCc2ccccc2)CC(=O)O)n1` gave a Tmax of 10 min (male C57BL/6 mouse, plasma; intraperitoneal, 30 mg/kg).
With `CC(C)(C)c1ccc(O)c(CN(Cc2cc(C(C)(C)C)ccc2O)C2CCC(NC(N)=O)CC2)c1` (stereo not shown) the Tmax was 30 min (male C57BL/6 mouse, plasma; oral, 10 mg/kg, single dose).
With `COc1ccc(C[C@@H](C(=O)NO)n2cc(CNS(=O)(=O)c3ccc(-c4ccccc4)s3)nn2)cc1` the Tmax was 20 min (female CD-1 mouse, plasma; intraperitoneal, 50 mg/kg).
For `Cc1cc(Nc2ccc(S(F)(F)(F)(F)F)cc2)n2ncnc2n1`, the Tmax was 120 min (male Swiss mouse, plasma; oral, 100 mg/kg, single dose).
With `CN1C(=O)c2ccccc2[S@+]([O-])c2ccc(C(=O)NCCc3cccs3)cc21` the Tmax was 15 min (male C57BL/6 mouse, plasma; intraperitoneal, 30 mg/kg, single dose).
For `COc1ccc(C(O)COc2ccc(-c3csc(-c4ccc(OCC(O)c5ccc(OC)c(OC)c5)cc4)n3)cc2)cc1OC` (stereo not shown), the Tmax was 60 min (C57BL/6 mouse, plasma; oral, 10 mg/kg).
`CC(C)(C)c1cc(NC(=O)Nc2ccc(Oc3ccnc4[nH]c(=O)cnc34)cc2F)n(-c2ccccc2)n1` gave a Tmax of 30 min (BALB/c mouse, plasma; oral, 10 mg/kg).
For `COc1cc(/C=C/C(=O)CC(=O)/C=C/c2ccc(O)c(OC)c2)ccc1O`, the Tmax was 120 min (HPLC; Swiss mouse, plasma; oral, 2 g/kg).
With `CN1CCN(C(=O)CN[C@@H]2C[C@H]2c2ccc(OCc3ccccc3)cc2)CC1` the Tmax was 4.8 min (mouse, plasma; intraperitoneal, 10 mg/kg).
The Tmax of `CC(C)Oc1c(NC(=O)c2ccc(NC(=O)[C@H](CC(N)=O)NC(=O)c3ccc(NC(=O)c4ccc(C#N)cc4)cc3)cc2)ccc(C(=O)Nc2ccc(C(=O)O)cc2)c1O` is reported as 100 min (male CD-1 mouse, plasma; subcutaneous, 5 mg/kg, single dose).
The Tmax of `O=C(c1nc2ccc(F)cc2[nH]1)c1c[nH]c2c(F)cccc12` is reported as roughly 15 min (female mouse, plasma; intraperitoneal, 6 mg/kg).
With `CC=Cc1ccc(O)c(OC)c1` the Tmax was 5 min (mouse, lung; intranasal, 100 mg/kg).
`CNC(=O)c1cc(Oc2ccc(NC(=O)Nc3ccc(Cl)c(C(F)(F)F)c3)c(F)c2)ccn1` has a Tmax of 162 min (male mouse, plasma; oral, 10 mg/kg, single dose).
With `CSc1cc(Oc2ccnc3[nH]c(=O)cnc23)ccc1NC(=O)Nc1cc(C(C)(C)C)nn1-c1ccccc1` the Tmax was 60 min (BALB/c mouse, plasma; intravenous, 2 mg/kg).
`COc1nc(-c2cc(C)c(N[C@@H](C)c3c(F)cc(F)cc3F)nn2)ccc1-n1cnc(C)c1` has a Tmax of 4.98 min (male CD-1 mouse, plasma; intravenous, 1 mg/kg, single dose).
`OC[C@H]1O[C@@H](c2ccc(Cl)c(Cc3ccc(O[C@H]4CCOC4)cc3)c2)[C@H](O)[C@@H](O)[C@@H]1O` gave a Tmax of 15 min (CD-1 mouse, plasma; oral, 10 mg/kg).
With `CC(C)c1cnn2c(NCc3ccccc3)cc(NC[C@H]3CCNC[C@@H]3O)nc12` the Tmax was 120 min (male CD-1 mouse, plasma; oral).
The Tmax of `Cc1ccc(NC(=O)c2ccc(CN3CCN(C)CC3)cc2)cc1Nc1nccc(-c2cncc(-c3oncc3C)c2)n1` is reported as 120 min (male C57BL/6 mouse, brain; oral, 100 mg/kg/day).
`CN1CCC[C@H](CN2c3ccccc3Sc3ccccc32)C1.O=C(O)CCC(=O)O` has a Tmax of 120 min (mouse, plasma; oral, 64 mg/kg, single dose).
For `Cc1cc(NC(=O)c2cccc3cc(-c4cccc5[nH]nc(N)c45)ccc23)ccc1F`, the Tmax was 60 min (male CD-1 mouse, plasma; oral, 10 mg/kg).
With `COc1ccc2nccc(N3CCc4c(cc(Cn5ccnc5)cc4-c4cn(C)nc4C(F)(F)F)C3=O)c2c1` the Tmax was 78 min (male CD-1 mouse, plasma; oral, 50 mg/kg).
The Tmax of `CC(C)NC(=O)COc1cccc(-c2nc(Nc3ccc4[nH]ncc4c3)c3ccccc3n2)c1` is reported as no more than 120 min (male C57BL/6 mouse, plasma; oral, 100 mg/kg).
`CCc1ccc(Cc2cc([C@@H]3O[C@H](CO)[C@@H](O)[C@H](O)[C@H]3O)cc3c2CCC3)cc1` has a Tmax of 30 min (male C57BL/6 mouse, plasma; oral, 1 mg/kg).
With `c1ccc(-c2nc(N3CCC(c4ccccn4)C3)c3ccccc3n2)nc1` (stereo not shown) the Tmax was 78 min (female BALB/c mouse, plasma; oral, 50 mg/kg).
`COc1nc(-c2cc(C)c(N[C@@H](C)c3ccc(F)cc3)nn2)ccc1-n1cnc(C)c1` gave a Tmax of 60 min (male CD-1 mouse, plasma; oral, 5 mg/kg, single dose).
The Tmax of `COc1ccc2c3c1O[C@H]1C[C@@H](OC(=O)c4ccccc4)C=C[C@@]31CCN(C)C2` is reported as 3 min (mouse, brain; intravenous, 3 mg/kg).
The Tmax of `COc1nc(-c2cc(C)c(N[C@@H](C)c3cc(F)cc(F)c3)nn2)ccc1-n1cnc(C)c1` is reported as 4.98 min (male CD-1 mouse, plasma; intravenous, 1 mg/kg, single dose).
For `CCc1cc(C(=O)NC)c2nccc(N3CCc4c(cc(Cn5ccnc5)cc4-c4cn(C)nc4C(F)(F)F)C3=O)c2c1`, the Tmax was 30 min (male CD-1 mouse, plasma; oral, 150 mg/kg).
`O=S(=O)(c1ccc(-c2ccc3nccc(Nc4ccncn4)c3c2)cc1)N1CCOCC1` gave a Tmax of 15 min (female BALB/c mouse, plasma; intraperitoneal, 10 mg/kg).
`COC(=O)CN(CCCc1ccccc1)CC(=O)N[C@@H](Cc1c[nH]cn1)c1nc(C)no1` gave a Tmax of 10 min (male C57BL/6 mouse, plasma; intraperitoneal, 30 mg/kg).
`Cc1ncsc1-c1ccc(CNC(=O)[C@@H]2C[C@@H](O)CN2C(=O)[C@@H](NC(=O)CCCCCCCCCCCC(=O)NCCCCC#Cc2cccc(-c3nn(-c4nc(C(=O)O)cs4)c(CC4CC4)c3Cc3ccc(S(N)(=O)=O)cc3)c2)C(C)(C)C)cc1` gave a Tmax of 480 min (male Swiss mouse, plasma; intraperitoneal, 5 mg/kg, single dose).
For `CCc1cc(OC)c2nccc(N3CCc4c(cc(Cn5ccnc5)cc4-c4cn(C)nc4C(F)(F)F)C3=O)c2c1`, the Tmax was 42 min (male CD-1 mouse, plasma; oral, 50 mg/kg).
The Tmax of `CS(=O)(=O)CCNCc1ccc(-c2ccc3ncnc(Nc4ccc(OCc5cccc(F)c5)c(Cl)c4)c3c2)o1` is reported as 60 min (nude mouse, plasma; oral, 50 mg/kg, single dose).
With `CNC(=O)c1cc(OC)cc2c(N3CCc4c(cc(Cn5ccnc5)cc4-c4cn(C)nc4C(F)(F)F)C3=O)ccnc12` the Tmax was 48 min (male CD-1 mouse, plasma; oral, 50 mg/kg).
The Tmax of `CNCCN(C)c1cc(C#N)cc(CCc2cc(C)cc(N)n2)c1` is reported as 240 min (male BALB/c mouse, brain; oral, 10 mg/kg).
For `Cc1ccc2cncc(N3CCc4c(cc(Cn5ccnc5)cc4-c4cn(C)nc4C(F)(F)F)C3=O)c2c1`, the Tmax was 18 min (male CD-1 mouse, plasma; oral, 10 mg/kg).
`C=CC(=O)N1CC2CC(n3nc(-c4ccc(C(=O)Nc5ccccn5)cc4)c4c(N)ncnc43)CC2C1` (stereo not shown) has a Tmax of 15 min (SCID mouse, plasma; oral, 3 mg/kg).
